Experimental data: ChEMBL document CHEMBL2034859, “Simple, fast and efficient synthesis of β-keto esters from the esters of heteroaryl compounds, its antimicrobial study and cytotoxicity towards various cancer cell lines” (Bioorg Med Chem Lett, 2012)
Values after ≈ are worked out from the molar mass of the structure shown.

Key:
Escherichia coli [1] = test: Antibacterial activity against Escherichia coli ATCC 25922 after 24 hrs by disc diffusion method; format: functional
How it was run: (§1)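 Disc diffusion susceptibility test. The Klebsiella pneumoniae strain was a recultured isolate, not an ATCC stock.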

Staphylococcus aureus [2] = test: Antibacterial activity against Staphylococcus aureus ATCC 25923 after 24 hrs by disc diffusion method; format: functional; how it was run: as §1
Pseudomonas aeruginosa [3] = test: Antibacterial activity against Pseudomonas aeruginosa ATCC 27853 after 24 hrs by disc diffusion method; format: functional; how it was run: as §1
Klebsiella pneumoniae [4] = test: Antibacterial activity against Klebsiella pneumoniae after 24 hrs by disc diffusion method; format: functional; how it was run: as §1
Escherichia coli [5] = test: Antibacterial activity against Escherichia coli ATCC 25922 after 24 hrs; format: functional; conditions: ATCC 25922, 24 h
Staphylococcus aureus [6] = test: Antibacterial activity against Staphylococcus aureus ATCC 25923 after 24 hrs; format: functional; conditions: ATCC 25923, 24 h
Pseudomonas aeruginosa [7] = test: Antibacterial activity against Pseudomonas aeruginosa ATCC 27853 after 24 hrs; format: functional; conditions: ATCC 27853, 24 h
Klebsiella pneumoniae [8] = test: Antibacterial activity against Klebsiella pneumoniae after 24 hrs; format: functional
NCI-H460 [9] = test: Cytotoxicity against human NCI-H460 cells at 10 uM after 48 hrs by WST-1 assay; format: functional
How it was run: (§2)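 Cells from ATCC, grown in DMEM with 10% heat-inactivated FBS at 37 °C in humidified 5% CO2. Log-phase cells seeded at 5 × 10^3 cells/well and left to recover overnight, then exposed to varying compound concentrations for 48 h. Controls received medium with 0.2% DMSO vehicle. CCK-8 ([…]) reagent added at 5 µL/well for 2 h, then absorbance read.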

HCT-116 [10] = test: Cytotoxicity against human HCT116 cells at 10 uM after 48 hrs by WST-1 assay; format: functional
How it was run: (§3)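 Cells from ATCC were grown in DMEM with 10% heat-inactivated FBS at 37 °C in 5% CO2. Log-phase cells were seeded at 5 × 10^3 per well and left to recover overnight. They were then exposed to a range of compound concentrations for 48 h, with 0.2% DMSO as the vehicle control. CCK-8 (WST) reagent was added for 2 h and absorbance was measured.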

ACHN [11] = test: Cytotoxicity against human ACHN cells at 10 uM after 48 hrs by WST-1 assay; format: functional; how it was run: as §3
Calu-1 [12] = test: Cytotoxicity against human Calu1 cells at 10 uM after 48 hrs by WST-1 assay; format: functional; how it was run: as §3
PANC-1 [13] = test: Cytotoxicity against human PANC1 cells at 10 uM after 48 hrs by WST-1 assay; format: functional; how it was run: as §2
Talaromyces marneffei [14] = test: Antifungal activity against Penicillium marneffei after 3 to 4 days by disc diffusion method; format: functional
[15] = test system: Trichophyton mentagrophytes; test: Antifungal activity against Trichophyton mentagrophytes after 3 to 4 days by disc diffusion method; format: functional
Aspergillus flavus [16] = test: Antifungal activity against Aspergillus flavus NCIM 524 after 3 to 4 days; format: functional
Aspergillus fumigatus [17] = test: Antifungal activity against Aspergillus fumigatus NCIM 902 after 3 to 4 days; format: functional
How it was run: (§4)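 Compounds were dissolved in DMSO and tested by serial plate dilution. Activity was read as the diameter of the inhibition zone, with ciclopiroxolamine as the reference standard. Penicillium marneffei and Trichophyton mentagrophytes were recultured isolates.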

Talaromyces marneffei [18] = test: Antifungal activity against Penicillium marneffei after 3 to 4 days; format: functional
[19] = test system: Trichophyton mentagrophytes; test: Antifungal activity against Trichophyton mentagrophytes after 3 to 4 days; format: functional; how it was run: as §4
Aspergillus fumigatus [20] = test: Antifungal activity against Aspergillus fumigatus NCIM 902 after 3 to 4 days by disc diffusion method; format: functional
Aspergillus flavus [21] = test: Antifungal activity against Aspergillus flavus NCIM 524 after 3 to 4 days by serial plate dilution method
NCI-H460 [22] = test: Cytotoxicity against human NCI-H460 cells at 1000 nM after 48 hrs by WST-1 assay; format: functional; how it was run: as §2
HCT-116 [23] = test: Cytotoxicity against human HCT116 cells at 1000 nM after 48 hrs by WST-1 assay; format: functional; how it was run: as §3
ACHN [24] = test: Cytotoxicity against human ACHN cells at 1000 nM after 48 hrs by WST-1 assay; format: functional; how it was run: as §3
Calu-1 [25] = test: Cytotoxicity against human Calu1 cells at 1000 nM after 48 hrs by WST-1 assay; format: functional; how it was run: as §3
PANC-1 [26] = test: Cytotoxicity against human PANC1 cells at 1000 nM after 48 hrs by WST-1 assay; format: functional; how it was run: as §2

MIC (Escherichia coli [5]) [µg/mL]	MIC (Staphylococcus aureus [6]) [µg/mL]	MIC (Pseudomonas aeruginosa [7]) [µg/mL]	MIC (Klebsiella pneumoniae [8]) [µg/mL]	MIC (Aspergillus flavus [16]) [µg/mL]	MIC (Aspergillus fumigatus [17]) [µg/mL]	MIC (Talaromyces marneffei [18]) [µg/mL]	MIC [19] [µg/mL]	Structure (SMILES)	inhibition zone (IZ) (Escherichia coli [1]) [mm]	inhibition zone (IZ) (Staphylococcus aureus [2]) [mm]	inhibition zone (IZ) (Pseudomonas aeruginosa [3]) [mm]	inhibition zone (IZ) (Klebsiella pneumoniae [4]) [mm]	Activity (NCI-H460 [9]) [%]	Activity (HCT-116 [10]) [%]	Activity (ACHN [11]) [%]	Activity (Calu-1 [12]) [%]	Activity (PANC-1 [13]) [%]	inhibition zone (IZ) (Talaromyces marneffei [14]) [mm]	inhibition zone (IZ) [15] [mm]	inhibition zone (IZ) (Aspergillus fumigatus [20]) [mm]	other results
–	–	–	–	–	–	–	–	CCOC(=O)CC(=O)c1cccnc1	–	–	–	–	19	30	30	30	35	–	–	–	–
–	–	–	–	–	–	–	–	CCOC(=O)CC(=O)c1cn(C(=O)OC(C)(C)C)c2ccccc12	–	–	–	–	39	33	30	20	23	–	–	–	–
–	–	–	–	–	–	–	–	CCOC(=O)CC(=O)c1ccncn1	–	–	–	–	13	20	15	12	35	–	–	–	–
12.5 (≈ 51.4 µM)	12.5 (≈ 51.4 µM)	12.5 (≈ 51.4 µM)	12.5 (≈ 51.4 µM)	6.25 (≈ 25.7 µM)	6.25 (≈ 25.7 µM)	6.25 (≈ 25.7 µM)	6.25 (≈ 25.7 µM)	CCOC(=O)CC(=O)c1cc2ccccc2cn1	19	16	22	23	17	29	30	21	23	25	23	23	inhibition zone (IZ) (Aspergillus flavus [21]): 27 mm
–	–	–	–	–	–	–	–	CCOC(=O)CC(=O)c1cnccn1	–	–	–	–	20	30	34	16	27	–	–	–	–
–	–	–	–	–	–	–	–	CCOC(=O)CC(=O)c1nccn1CCOC	–	–	–	–	14	28	21	24	26	–	–	–	–
6.25 (≈ 27.3 µM)	6.25 (≈ 27.3 µM)	6.25 (≈ 27.3 µM)	6.25 (≈ 27.3 µM)	6.25 (≈ 27.3 µM)	6.25 (≈ 27.3 µM)	6.25 (≈ 27.3 µM)	6.25 (≈ 27.3 µM)	CCOC(=O)CC(=O)c1cnc(Cl)cn1	24	23	21	20	34	40	30	31	14	24	25	26	inhibition zone (IZ) (Aspergillus flavus [21]): 22 mm
–	–	–	–	–	–	–	–	CCOC(=O)CC(=O)c1sc(Cl)nc1C	–	–	–	–	24	48	37	32	29	–	–	–	–
–	–	–	–	–	–	–	–	CCOC(=O)CC(=O)c1nccn1C	–	–	–	–	14	11	30	30	35	–	–	–	–
–	–	–	–	–	–	–	–	CN1CC[C@H](c2c(O)cc(O)c3c(=O)cc(-c4ccccc4Cl)oc23)[C@H](O)C1 [ALVOCIDIB]	–	–	–	–	–	–	–	–	–	–	–	–	Activity (NCI-H460 [22]): 71%; Activity (HCT-116 [23]): 78%; Activity (ACHN [24]): 71%; Activity (Calu-1 [25]): 88%; Activity (PANC-1 [26]): 74%
–	–	–	–	–	–	–	–	CCOC(=O)CC(=O)c1ccncc1	–	–	–	–	10	39	31	12	10	–	–	–	–
–	–	–	–	–	–	–	–	Nc1ccn([C@@H]2O[C@H](CO)[C@@H](O)C2(F)F)c(=O)n1 [GEMCITABINE]	–	–	–	–	–	–	–	–	–	–	–	–	Activity (NCI-H460 [22]): 73%; Activity (HCT-116 [23]): 74%; Activity (ACHN [24]): 73%; Activity (Calu-1 [25]): 71%; Activity (PANC-1 [26]): 79%
–	–	–	–	–	–	–	–	CCOC(=O)C(C)C(=O)c1nccc2ccccc12 (stereo unspecified)	–	–	–	–	19	24	25	20	30	–	–	–	–
–	–	–	–	3.12	6.25	6.25	3.12	Cc1cc(C2CCCCC2)n(O)c(=O)c1.NCCO [CICLOPIROX OLAMINE]	–	–	–	–	–	–	–	–	–	23	27	26	inhibition zone (IZ) (Aspergillus flavus [21]): 27 mm
6.25 (≈ 19 µM)	6.25 (≈ 19 µM)	6.25 (≈ 19 µM)	6.25 (≈ 19 µM)	12.5 (≈ 38.1 µM)	12.5 (≈ 38.1 µM)	12.5 (≈ 38.1 µM)	12.5 (≈ 38.1 µM)	CCOC(=O)CC(=O)c1cccc2sc(Br)nc12	22	21	22	23	14	39	31	19	27	17	17	18	inhibition zone (IZ) (Aspergillus flavus [21]): 19 mm
6.25 (≈ 32.2 µM)	6.25 (≈ 32.2 µM)	6.25 (≈ 32.2 µM)	6.25 (≈ 32.2 µM)	12.5 (≈ 64.4 µM)	12.5 (≈ 64.4 µM)	12.5 (≈ 64.4 µM)	12.5 (≈ 64.4 µM)	CCOC(=O)CC(=O)c1ncccn1	24	22	22	23	20	23	10	17	37	17	18	25	inhibition zone (IZ) (Aspergillus flavus [21]): 22 mm
–	–	–	–	–	–	–	–	CCOC(=O)CC(=O)c1cnc2ccccc2c1	–	–	–	–	20	28	20	23	26	–	–	–	–
–	–	–	–	–	–	–	–	CCOC(=O)CC(=O)c1ccccn1	–	–	–	–	36	21	25	22	27	–	–	–	–
6.25 (≈ 25.7 µM)	6.25 (≈ 25.7 µM)	6.25 (≈ 25.7 µM)	6.25 (≈ 25.7 µM)	12.5 (≈ 51.4 µM)	12.5 (≈ 51.4 µM)	12.5 (≈ 51.4 µM)	12.5 (≈ 51.4 µM)	CCOC(=O)CC(=O)c1nccc2ccccc12	19	22	20	22	34	26	30	30	35	18	17	18	inhibition zone (IZ) (Aspergillus flavus [21]): 15 mm

Structure (SMILES)	MIC (Escherichia coli [5]) [µg/mL]	MIC (Staphylococcus aureus [6]) [µg/mL]	MIC (Pseudomonas aeruginosa [7]) [µg/mL]	MIC (Klebsiella pneumoniae [8]) [µg/mL]	MIC (Aspergillus flavus [16]) [µg/mL]	MIC (Aspergillus fumigatus [17]) [µg/mL]	MIC (Talaromyces marneffei [18]) [µg/mL]	MIC [19] [µg/mL]	inhibition zone (IZ) (Escherichia coli [1]) [mm]	inhibition zone (IZ) (Staphylococcus aureus [2]) [mm]	inhibition zone (IZ) (Pseudomonas aeruginosa [3]) [mm]	inhibition zone (IZ) (Klebsiella pneumoniae [4]) [mm]	Activity (NCI-H460 [9]) [%]	Activity (HCT-116 [10]) [%]	Activity (ACHN [11]) [%]	Activity (Calu-1 [12]) [%]	Activity (PANC-1 [13]) [%]	inhibition zone (IZ) (Talaromyces marneffei [14]) [mm]	inhibition zone (IZ) [15] [mm]	inhibition zone (IZ) (Aspergillus fumigatus [20]) [mm]	other results
O=C(O)c1cn(C2CC2)c2cc(N3CCNCC3)c(F)cc2c1=O [CIPROFLOXACIN]	6.25 (≈ 18.9 µM)	6.25 (≈ 18.9 µM)	6.25 (≈ 18.9 µM)	6.25 (≈ 18.9 µM)	–	–	–	–	32	23	28	23	–	–	–	–	–	–	–	–	–
